Sampled rows, rich in hits. Any-hit rate of the full collection: about 2.9%.
PAD4 inh – inhibitors of human PAD4; recombinant PAD4, RCA probe fluorescence polarization; inhibition, % at 6.36 µM; Q9UM07; 330,000 compounds, 0.41% hits;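 active means percent inhibition above a cutoff equal to the mean of all tested compounds plus 3 SD, cut at about 15% in these data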;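 further: 0% = PAD4 with RCA probe and DMSO and 100% = probe without PAD4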
PRMT1 FP inh – PRMT1 (human) inhibition, primary screen; Q99873; recombinant PRMT1, activity-based probe fluorescence polarization; inhibition, % at 2.79 µM; 370,000 compounds, 1.3% hits; AID 652257;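 active means inhibition above about 21% made by adding two undisclosed values, limit read from the data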
SIAE inh – inhibitors of human sialic acid acetylesterase SIAE; Q9HAT2; SIAE FP-Rh probe binding, fluorescence polarization; inhibition, % at 9.66 µM; 370,000 compounds, 0.69% hits;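 active means inhibition above a cutoff: mean of compounds within the control limits plus 3 SD of those, cut at about 17% in these data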;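 further: 0% = plate median of compound wells and 100% = probe without SIAE protein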
mABHD4 FP – inhibitors of mouse ABHD4 | Q8VD66 | purified mABHD4, FP-Rh probe fluorescence polarization | inhibition, % at 8.92 µM | 370,000 compounds, 0.54% hits;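 active means inhibition exceeding the mean over every tested compound plus 3 SD, cut at about 30% in these data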;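 further: 0% = plate median of compound wells and 100% = S159A mutant with DMSO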
Target sequence (Q8VD66 whole entry, looked up): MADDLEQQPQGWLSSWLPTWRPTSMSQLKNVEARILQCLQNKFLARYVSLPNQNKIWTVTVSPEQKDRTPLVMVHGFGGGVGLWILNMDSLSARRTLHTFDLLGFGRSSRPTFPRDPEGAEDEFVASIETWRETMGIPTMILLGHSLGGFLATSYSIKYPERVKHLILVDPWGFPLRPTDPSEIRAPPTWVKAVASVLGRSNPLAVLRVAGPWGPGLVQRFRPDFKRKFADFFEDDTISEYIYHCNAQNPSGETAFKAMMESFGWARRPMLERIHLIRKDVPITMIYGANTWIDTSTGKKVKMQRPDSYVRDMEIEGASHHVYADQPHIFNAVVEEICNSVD
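Assay system: mABHD4 protein; medium: HEPES pH 7.0, NaCl, Pluronic buffer; dosing: 8.92 µM, single dose; schedule: 45 min + 60 min at 25 °C; signal: FP readout, ex 525 nm / em 598 nm; read-out: normalized percent inhibition of probe labeling; repeats: single replicate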
HTRA1 inhibitor – blocks human HTRA1 serine peptidase | Q92743 | recombinant HTRA1, FP-rhodamine activity-based probe, fluorescence polarization | inhibition, % at 5.96 µM | 340,000 compounds, 0.5% hits | AID 504803; in the data active means inhibition above about 36%;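 further: 0% = enzyme with DMSO and 100% = wells lacking enzyme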
TCR-CD3 inh – blocks the human TCR-CD3 interaction; TAMRA-labeled TCR probe fluorescence, biochemical; inhibition, % at 9.4 µM; 360,000 compounds, 0.37% hits; AID 651800; in the data active means inhibition above about 19%;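 further: recombinant mutant TCR 2C K166C tagged with TAMRA read by polarization; 0% = receptor in buffer alone and 100% = receptor with positive control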
* hit, by the source's call; nt = no result given.

SMILES	PAD4 inh	PRMT1 FP inh	SIAE inh	mABHD4 FP	HTRA1 inhibitor	TCR-CD3 inh
NC(N)=NS(=O)(=O)c1ccc(NC(=S)NC(=O)/C=C/c2ccco2)cc1	-8	9	-7	14	0	3
C[C@H]1COc2cc(Br)ccc2S(=O)(=O)N1Cc1cn(Cc2ccc(C(F)(F)F)cc2)nn1	nt	1	-7	1	nt	nt
CC1CN2C(c3ccc([N+](=O)[O-])cc3)=CSC2=N1 (stereo not given)	1	22*	12	2	5	10
Cc1cc2oc(=O)cc(-c3cc4ccccc4o3)c2cc1O	-5	3	-37	-30	-35	-4
Cc1ccccc1CN1CCCCC(NC(=O)Nc2ccccc2)C1=O (stereo not given)	nt	1	2	2	nt	nt
CCc1nnc(NC(=O)CN2C(=O)/C(=C/c3cc(OC)c(OC)c(OC)c3)SC2=S)s1	-11	21*	-3	-14	-15	2
Cc1cc2c(SCc3ccccc3Cl)nc(N)nc2nc1C	nt	24*	-44	-47	-32	-9
O=C(N/N=C/c1sc2ccccc2c1O)c1cccc2ccccc12	-28	55*	-2	19	20	0
CCCCS(=O)c1c(O)c2ccccc2[nH]c1=O (stereo not given)	0	22*	5	-10	9	-7
COC(=O)C1CN(Cc2cn(Cc3ccc(C)cc3)nn2)CCS(=O)(=O)N1Cc1ccc(C)cc1 (stereo not given)	nt	-3	11	-2	nt	nt
CCCCCCC(=O)n1ccc2ccc(-c3ccc4ccn(Cc5ccc(OC)cc5)c4c3)cc21	nt	4	-7	2	nt	nt
O=C(/C=C/c1ccco1)NC(=S)Nc1ccccc1	-5	23*	-5	-6	-6	1
N#CCc1c(C#N)c(N)nc(N2CCCC(CO)C2)c1C#N (stereo not given)	-6	23*	2	4	3	0
CCN1C(=O)[C@@H]2[C@@H]3CN(S(=O)(=O)c4ccc(C)cc4)[C@@H](c4ccccc4)[C@@H]3C(=O)C[C@@H]2C1=O	nt	-3	2	2	nt	1
CC(C)(C)c1ccc(-c2nnc3sc(-c4ccccn4)nn23)cc1	-1	22*	9	3	-17	7
Cc1ccc(-n2c(SCC(=O)Nc3ccccc3-c3ccccc3)nnc2-c2cccnc2)cc1	nt	-4	-1	1	nt	nt
COC(=O)Oc1nsnc1N1CCOCC1	-2	81*	7	-2	-7	-2
COc1cc(CC2COC(c3ccc(O)c(OC)c3)C2COC(C)=O)ccc1O (stereo not given)	0	0	2	10	11	23*
O=C1c2ccccc2C(=O)c2c1ccc(C(=O)N1CCCCC1)c2NCCO	4	-1	-5	7	3	-1
COc1cc(/C=N/Nc2ccccc2[N+](=O)[O-])ccc1OC(=O)c1ccccc1F	8	0	4	1	3	-6
COC(=O)[C@]12C[C@H](CC(=O)NCCC(C)C)C(=O)N(CCc3ccc(OC)c(OC)c3)C1=C[C@H](C(C)C)O[C@@H]2C1CC1	nt	-2	4	-1	nt	nt
COc1cc(C2C(C#N)=C(N)OC3=C2C(=O)CCC3)c([N+](=O)[O-])cc1OC (stereo not given)	-6	21*	2	23	5	2
COC(=O)[C@H](C(C)C)N1Cc2nnn(Cc3ccccc3)c2C=CS1(=O)=O	nt	-3	0	8	nt	nt
Cc1c(NC(=O)C2CCCN(S(=O)(=O)c3cccc4ccccc34)C2)c(=O)n(-c2ccccc2)n1C (stereo not given)	nt	-2	4	5	nt	nt
N#Cc1ccc(Cn2ccc3ccc(-c4ccc5ccn(C(=O)c6ccccc6)c5c4)cc32)cc1	nt	0	-13	-5	nt	nt
SMILES	PAD4 inh	PRMT1 FP inh	SIAE inh	mABHD4 FP	HTRA1 inhibitor	TCR-CD3 inh
O=C(NC1CCCCN(Cc2ccc(Cl)cc2)C1=O)C1C2CC3CC(C2)CC1C3 (stereo not given)	nt	2	5	6	nt	nt
COc1ccc2c(c1)c1ncn(CCN3CCCC3)c(=O)c1n2C	-3	-4	4	-31	2	-6
C/C(=N\NC(=O)c1cc(O)cc(O)c1)c1ccc(NC(=O)Cc2ccccc2)cc1	-1	7	24*	28	23	41*
O=C(CSc1ncnc2sc3c(c12)CCCC3)NC1CCS(=O)(=O)C1 (stereo not given)	-2	7	5	2	1	-4
COCC(=O)Nc1ccc2c(c1)C(=O)N(C)[C@@H]1CC[C@@H](CC(=O)OC)O[C@H]1CO2	nt	0	3	7	nt	nt
CC(=O)c1ccc(NC(=O)NC2CCCCN(Cc3cccc(Cl)c3)C2=O)cc1 (stereo not given)	nt	-4	-31	-15	nt	nt
COc1ccc(C2C3=C(N=C4SCC(=O)N42)c2ccccc2CC3)cc1 (stereo not given)	-1	24*	4	1	-13	3
COc1cc(OC)c(-c2c3cc(O)c(=O)cc-3oc3cc(O)c(O)cc23)cc1OC	-121	24*	-319	-192	-202	-90
CCCCCCCCN1C(=O)[C@@H](CC(=O)N2CCN(C(=O)C3CC3)CC2)C[C@@]2(C(=O)OC)C1=C[C@H](C(C)(C)C)O[C@@H]2C	nt	5	3	-6	nt	-3
O=C(CCCC(=O)N/N=C\c1ccccn1)N/N=C\c1ccccn1	-2	1	-6	-1	6	4
COC(=O)C1=C(C)Nc2[nH]c(=S)[nH]c(=O)c2C1c1ccc(O)cc1 (stereo not given)	0	25*	1	-3	3	-10
O=C(c1ccccc1)c1cc(Cl)ccc1N1C(=O)C=CC1=O	nt	91*	8	11	-25	-3
O=C(N/N=C/c1cc2c(c([N+](=O)[O-])c1)OCO2)c1ccncc1	3	5	5	10	6	10
O=C(NCCO)Nc1ccc2nsnc2c1	1	-1	7	0	-3	5
COc1ccc(C(=S)N2CCN(c3ccccc3C)CC2)cc1	-2	16	-2	-17	-15	-12
Nc1cccc2c1C(=O)N(C(=O)c1ccco1)C2=O	2	-1	7	-4	-2	-1
CC(C)OP(=O)(OC(C)C)C1(NS(=O)(=O)c2ccc(Cl)cc2)C=C(Cl)C(=O)C(Cl)=C1	0	30*	-1	7	2	3
CC(=O)CC[C@H]1CC[C@]2(CCCN(S(=O)(=O)C3CCCCC3)C2)O1	nt	4	-4	-1	nt	nt
CCN1CCN(S(=O)(=O)c2ccc(Cl)c(C(=O)Nc3ccccc3N3CCCC3)c2)CC1	2	-2	-15	-4	0	0
O=C(O)c1c(C(=O)O)c(-c2ccc(Cl)c(Cl)c2)n2c1CSC2	-2	30*	-1	-4	-8	-2
Cc1c(NC(=O)CC(O)(C(F)(F)F)C(F)(F)F)c(=O)n(-c2ccccc2)n1C	-6	-2	0	-2	2	7
c1ccc(-c2nc(-c3ccco3)n3ccccc23)cc1	-18	24*	1	2	24	-3
